Source: PubChem (The Scripps Research Institute Molecular Screening Center)
PLCg1 inh: PLC-gamma1 enzyme inhibitors, primary screen, biochemical, fluorescence, purified enzyme; fluorogenic substrate; inhibition, % at 12.2 µM; AID 720700, 2013; actives 0.84% (n = 370,000)
TbMetRS inhib: T. brucei MetRS inhibitors, primary screen, biochemical, luminescence. methionyl-tRNA synthetase (Trypanosoma brucei brucei). purified T. brucei MetRS, ATP depletion, Kinase-Glo luminescence. inhibition, % at 11.9 µM. actives 0.4% (n = 360,000). AID 624268, 2012;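 active = inhibition above a per-plate cutoff of the control wells' mean inhibition plus 3 SD, cut at about 5.5% in these data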;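 note: 0% = DMSO wells median and 100% = median of wells with control inhibitor compound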
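Material – parasite MetRS enzyme · Medium – HEPES-MgCl2-KCl buffer plus DTT, spermine, BSA, pyrophosphatase · Reagent – ATP, methionine and E. coli bulk tRNA substrates · Times – 15 min enzyme-compound preincubation, 2 h reaction, 10 min detection, 25 °C · Measured by – luminescence of leftover ATP · Evaluation – percent inhibition relative to median high and low control wells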
sPLA2-III inh: human group III sPLA2 inhibitors, primary screen, biochemical, QFRET, BODIPY PC-A2 liposome substrate; Group 3 secretory phospholipase A2 (Homo sapiens), Q9NZ20; QFRET BODIPY PC-A2 liposome hydrolysis, fluorescence; inhibition, % at 12.2 µM; actives 0.56% (n = 370,000);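 active = inhibition above mean plus 3 SD of compounds lying within the high and low control bounds, cut at about 19% in these data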;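 note: 0% = median of test compound wells and 100% = no enzyme DMSO wells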
PLCb3 inh: human PLC-beta3 inhibitors, primary screen, biochemical, fluorescence; 1-phosphatidylinositol 4,5-bisphosphate phosphodiesterase beta-3 (Homo sapiens), Q01970; inhibition, % at 12.2 µM; Purified PLC-beta3, fluorogenic substrate; actives 0.18% (n = 370,000); AID 720704, 2013; in the data active = inhibition above about 11%;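 note: 0% = median of compound wells on plate and 100% = full blocker control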
Target sequence (Q01970 whole entry, looked up): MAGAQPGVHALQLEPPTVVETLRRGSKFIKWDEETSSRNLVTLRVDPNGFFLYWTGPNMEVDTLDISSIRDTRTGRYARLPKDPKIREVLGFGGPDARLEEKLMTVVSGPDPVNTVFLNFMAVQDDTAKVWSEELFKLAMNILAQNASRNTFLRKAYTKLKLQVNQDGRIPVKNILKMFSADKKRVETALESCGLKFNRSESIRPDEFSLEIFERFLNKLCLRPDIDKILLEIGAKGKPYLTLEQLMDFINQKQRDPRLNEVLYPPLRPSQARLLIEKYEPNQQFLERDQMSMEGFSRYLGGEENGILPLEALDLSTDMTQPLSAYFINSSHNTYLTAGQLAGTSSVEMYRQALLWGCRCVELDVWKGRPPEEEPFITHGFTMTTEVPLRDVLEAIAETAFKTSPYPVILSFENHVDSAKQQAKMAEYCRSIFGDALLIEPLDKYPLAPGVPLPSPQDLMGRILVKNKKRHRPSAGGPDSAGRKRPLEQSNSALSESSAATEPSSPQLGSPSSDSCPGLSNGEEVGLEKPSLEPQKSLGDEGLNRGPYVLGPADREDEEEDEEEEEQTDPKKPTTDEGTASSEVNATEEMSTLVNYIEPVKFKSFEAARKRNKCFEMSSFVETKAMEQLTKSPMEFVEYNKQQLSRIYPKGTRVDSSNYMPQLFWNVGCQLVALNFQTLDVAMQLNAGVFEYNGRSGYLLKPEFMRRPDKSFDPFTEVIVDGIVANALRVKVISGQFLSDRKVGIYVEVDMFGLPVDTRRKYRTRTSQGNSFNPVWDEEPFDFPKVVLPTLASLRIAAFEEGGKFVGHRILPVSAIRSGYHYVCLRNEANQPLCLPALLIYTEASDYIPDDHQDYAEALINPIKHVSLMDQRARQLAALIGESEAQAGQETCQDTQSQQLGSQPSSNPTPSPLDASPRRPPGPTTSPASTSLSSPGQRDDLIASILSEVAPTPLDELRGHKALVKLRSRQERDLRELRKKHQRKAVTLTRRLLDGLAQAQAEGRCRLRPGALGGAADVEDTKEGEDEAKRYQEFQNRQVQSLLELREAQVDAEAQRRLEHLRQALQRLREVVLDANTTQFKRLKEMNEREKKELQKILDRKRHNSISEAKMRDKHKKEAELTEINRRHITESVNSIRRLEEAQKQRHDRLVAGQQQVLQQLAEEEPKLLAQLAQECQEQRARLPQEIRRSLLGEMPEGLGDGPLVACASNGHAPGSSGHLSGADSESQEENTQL
PLCg1 ctr: PLC-gamma1 enzyme inhibitors, counter-screen for PLC-beta3 inhibitor project, biochemical, fluorescence; actives 3.1% (n = 3,300); purified PLC-gamma1, fluorogenic substrate; shares compounds with PLCg1 inh; inhibition, % at 12.3 µM
PLCb3 confirm: PLC-beta3 inhibitor confirmation, biochemical, fluorescence, purified enzyme | shares compounds with PLCg1 inh | actives 1% (n = 3,300) | inhibition, % at 12.3 µM | fluorogenic substrate fluorescence; in the data active = inhibition above about 11%
An asterisk follows results filed as active. The list is not random: actives were taken first. Their share in the collection is about 1.9%. Cut-off read from the data, not from the text of the source, unless noted: active = inhibition above about 9.5%; inactive = the rest.

COC(=O)c1ccc(NC(=O)CN2CCN(c3ccccc3)CC2)cc1 was read as PLCg1 inh 12*, TbMetRS inhib -1, sPLA2-III inh 13, PLCb3 inh -7, PLCg1 ctr -8 and PLCb3 confirm -7.
`Cc1ccc(-c2csc(N(CC3CCCO3)C(=O)c3ccco3)n2)cc1` (stereo not given) gave PLCg1 inh 11*, TbMetRS inhib -1, sPLA2-III inh 13, PLCb3 inh 4, PLCg1 ctr -12 and PLCb3 confirm -6.
For CC(C)(C)OC(=O)NCc1ccccc1/C=C/S(=O)(=O)NCCc1ccccc1 the results were PLCg1 inh 1, sPLA2-III inh -6 and PLCb3 inh -3.
Cc1cc(C(=O)NCC2CCCCC2)ccc1[N+](=O)[O-] was read as PLCg1 inh 11*, TbMetRS inhib 0, sPLA2-III inh 1, PLCb3 inh 1, PLCg1 ctr -6 and PLCb3 confirm -1.
For CN(CCc1ccccn1)C(=O)c1ccc(Sc2ccccc2Cl)c([N+](=O)[O-])c1 the results were PLCg1 inh 2, sPLA2-III inh 7 and PLCb3 inh 0.
COC(=O)[C@H](CC(C)C)N(CCCc1cn(Cc2ccc(C)cc2)nn1)S(=O)(=O)c1ccc(F)cc1Br was read as PLCg1 inh 1, sPLA2-III inh -20 and PLCb3 inh 1.
For O=C(Nc1ccc2c(c1)OCO2)NC1CCCCN(Cc2cccc(Cl)c2)C1=O (stereo not given) the results were PLCg1 inh 0, sPLA2-III inh 6 and PLCb3 inh 1.
`COC(=O)[C@]12C[C@H](CC(=O)N3CCC(c4ccccc4)CC3)C(=O)N(Cc3ccco3)C1=C[C@H](C1CCCC1)O[C@@H]2C` gave PLCg1 inh -4, sPLA2-III inh -11 and PLCb3 inh 1.
`CCN(CC)C(=O)C1=C(C)N(CCC2=CCCCC2)C(=O)C(CC(=O)NCC2CCCCC2)C1` (stereo not given) gave PLCg1 inh 0, TbMetRS inhib -1, sPLA2-III inh -2 and PLCb3 inh 4.
Screening CCN(C(=O)c1cc2c(=O)n3ccccc3nc2s1)C1CCCCC1 returned PLCg1 inh inactive, TbMetRS inhib 0, sPLA2-III inh -1 and PLCb3 inh inactive.
For O=C(N/N=C/c1ccccn1)c1ccccc1 the results were PLCg1 inh 11*, TbMetRS inhib 0, sPLA2-III inh 0, PLCb3 inh 5, PLCg1 ctr -11 and PLCb3 confirm -6.
Cc1cccc(N=Nc2c(N)n[nH]c2-c2ccc(Cl)cc2)c1 was read as PLCg1 inh 11*, TbMetRS inhib 0, sPLA2-III inh -24, PLCb3 inh 10, PLCg1 ctr 8 and PLCb3 confirm 5.
For CCn1c(CNC(=O)COc2ccc(C(C)C)cc2)nnc1SCC(=O)Nc1ccc(F)cc1 the results were PLCg1 inh 2, TbMetRS inhib 0, sPLA2-III inh -10 and PLCb3 inh 2.
`CCc1nnc(NC(=O)CCC(=O)NCc2ccc(OC)cc2)s1` gave PLCg1 inh 0, TbMetRS inhib -1, sPLA2-III inh -2 and PLCb3 inh 0.
COc1cccc(N2CCN(CC(=O)NCc3ccc(F)cc3)CC2)c1 was read as PLCg1 inh 0, sPLA2-III inh 5 and PLCb3 inh 4.
CCOC(=O)C1CCN(C(=O)c2ccc3c(c2)OCCO3)CC1 was read as PLCg1 inh 12*, TbMetRS inhib 0, sPLA2-III inh 10, PLCb3 inh -8, PLCg1 ctr -1 and PLCb3 confirm 1.
O=C(Nc1cccc2ccccc12)c1ccccc1NS(=O)(=O)c1cccc2cccnc12 was read as PLCg1 inh 0, TbMetRS inhib 0, sPLA2-III inh 5 and PLCb3 inh 0.
CCN(CC)C(=O)CSc1nc2ccccc2c(=O)n1-c1cccc(OC)c1 was read as PLCg1 inh 10*, TbMetRS inhib -1, sPLA2-III inh 0, PLCb3 inh 4, PLCg1 ctr -8 and PLCb3 confirm -3.
`CCCNC(=O)Nc1ccc2c(c1)C(=O)N(C)[C@H]1CC[C@@H](CC(=O)OC)O[C@H]1CO2` gave PLCg1 inh -1, sPLA2-III inh 5 and PLCb3 inh -1.
